Experimental findings from ChEMBL document CHEMBL1122710, “6-Methylangelicins: a new series of potential photochemotherapeutic agents for the treatment of psoriasis” (J Med Chem, 1984) are described below.

Several values for one entry are separate records, joined by “and”; a condition that tells them apart may be missing. Equal values may be shown once. Activity calls are given as the source filed them. The calls are words filed in the database; no cut-off is given here.

In data set [1] the test system is Nucleic Acid. Put plainly: (§1) Compound was evaluated for the association constant to an isolated site of DNA. The format is nucleic-acid assay. Also noted: unit not given here. The settings on record: Bos taurus.
Data set [2] in a line: Percentage of clearance of psoriatic lesions by the compound at dose of 9 J/cm e2 ultraviolet-A radiation. The format is ADME, organism-based. The settings on record: in vivo. In a few lines:
(§2)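 Psoriasis patients, with 4×4 cm skin areas per treatment. Ethanolic solution (0.1% w/v) is applied topically to 5 μg/cm² and left to evaporate. After 20 min, the area is irradiated with a UV-A fluorescent PUVA lamp. Starting dose is 2.5 J/cm², increased up to 13 J/cm² by skin tolerance. Control areas get compound without UV-A, or UV-A alone.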

The species entered for data set [3] is Homo sapiens. Nature of the data set: Erythema induction by the compound at dose of 9 J/cm e2 ultraviolet-A radiation in patient; - = absent. The format is functional, organism-based. In a few lines: as §2
The subject of data set [4] is Nucleic Acid. Nature of the data set: (§3) Compound was evaluated for the frequency of the binding site that is the number of molecules bound to every nucleotide (1/n). The format is nucleic-acid assay. The settings on record: Bos taurus.
Data set [5] in a line: Percentage of clearance of psoriatic lesions by the compound at dose of 8 J/cm e2 ultraviolet-A radiation. The format is ADME, organism-based. The settings on record: in vivo. In a few lines:
as §2

The species named for data set [6] is Homo sapiens. Put plainly: Number of treatments at dose of 8 J/cm e2 ultraviolet-A radiation. The format is functional. The method, boiled down: as §2
Data set [7] is described as follows: Percentage of clearance of psoriatic lesions by 8-methoxypsoralen (8-MOP) for comparison at dose of 8 J/cm e2 ultraviolet-A radiation. The format is ADME, organism-based. The settings on record: in vivo. In a few lines:
as §2

For data set [8], the system named is Nucleic Acid. Put plainly: Compound was evaluated for the binding parameter by determining the number of nucleotides occluded by a bound angelicin (n). The format is nucleic-acid assay. The settings on record: Bos taurus.
For the next data set, the species on record is Mus musculus. Nature of the data set: Compound was evaluated for 50% inhibition of DNA synthesis in Ehrlich ascites tumor cells by irradiation (365 nM) at 1.9 x 10e -5M incubated with [3H]thymidine at 37 degree C (p 0.05). The format is functional. In a few lines: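 Ehrlich ascites tumor cells (2×10^7 cells/mL in Hanks' solution) are irradiated on ice with the compound present, using an HPW 125 lamp at 20 cm. 2×10^6 cells are then pulsed with 1 μCi [3H]thymidine for 15 min at 37 °C. TCA-insoluble counts are taken as % of untreated controls, at least duplicates per dose. UV-A dose for 50% inhibition is derived by probit analysis.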

Data set [9] is filed under the species Homo sapiens. Put plainly: Pigmentation capacity at dose of 9 J/cm e2 ultraviolet-A radiation in patient; + = moderate. The format is functional, organism-based. The method, boiled down: as §2
Data set [10] can be described thus: Percentage of clearance of psoriatic lesions by 8-methoxypsoralen (8-MOP) for comparison at dose of 9 J/cm e2 ultraviolet-A radiation. The format is ADME, organism-based. The settings on record: in vivo. The method, boiled down: as §2
In data set [11] the test system is Nucleic Acid. Put plainly: Compound was evaluated for the binding parameter by determining rate constant. The format is nucleic-acid assay. The settings on record: Bos taurus.
The species named for data set [12] is Homo sapiens. Put plainly: Number of treatments at dose of 9 J/cm e2 ultraviolet-A radiation. The format is functional. In a few lines:
as §2

For data set [13], the species on record is Homo sapiens. Nature of the data set: Pigmentation capacity at dose of 8 J/cm e2 ultraviolet-A radiation in patient; + = moderate. The format is functional, organism-based. The method, boiled down:
as §2

For data set [14], the species on record is Homo sapiens. Nature of the data set: Erythema induction by the compound at dose of 8 J/cm e2 ultraviolet-A radiation in patient; - = absent. The format is functional, organism-based. The method, boiled down:
as §2

The species named for data set [15] is Bos taurus. The data set is described as §1.
The species entered for data set [16] is Bos taurus. The description is as §3.
The species entered for data set [17] is Homo sapiens. Put plainly: (§4) Number of treatments at dose of 6 J/cm e2 ultraviolet-A radiation. The format is functional. In a few lines:
as §2

The species named for data set [18] is Homo sapiens. Nature of the data set: Erythema induction by the compound at dose of 4 J/cm e2 ultraviolet-A radiation in patient; - = absent. The format is functional, organism-based. In a few lines: as §2
Data set [19] in a line: Percentage of clearance of psoriatic lesions by the compound at dose of 10 J/cm e2 ultraviolet-A radiation. The format is ADME, organism-based. The settings on record: in vivo. The method, boiled down: as §2
For data set [20], the species on record is Homo sapiens. Described as §4. The format is functional. The method, boiled down:
as §2
This is another data set of the same source.

The species entered for data set [21] is Homo sapiens. Nature of the data set: Erythema induction by the compound at dose of 6 J/cm e2 ultraviolet-A radiation in patient; - = absent. The format is functional, organism-based. The method, boiled down:
as §2

For data set [22], the species on record is Homo sapiens. Put plainly: Pigmentation capacity of 8-methoxypsoralen (8-MOP) for comparison at dose of 10 J/cm e2 ultraviolet-A radiation in patient; +=moderate. The format is functional, organism-based. In a few lines:
as §2

The nature of data set [23]: Percentage of clearance of psoriatic lesions by 8-methoxypsoralen (8-MOP) for comparison at dose of 10 J/cm e2 ultraviolet-A radiation. The format is ADME, organism-based. The settings on record: in vivo. The method, boiled down: as §2
The species named for data set [24] is Homo sapiens. Put plainly: Number of treatments at dose of 4 J/cm e2 ultraviolet-A radiation (patient). The format is functional. In a few lines:
as §2

Data set [25] is filed under the species Homo sapiens. Put plainly: Pigmentation capacity of 8-methoxypsoralen (8-MOP) for comparison at dose of 6 J/cm e2 ultraviolet-A radiation in patient; + = moderate. The format is functional, organism-based. In a few lines:
as §2

For data set [26], the species on record is Homo sapiens. Put plainly: Erythema induction by the compound at dose of 10 J/cm e2 ultraviolet-A radiation in patient; - = absent. The format is functional, organism-based. In a few lines:
as §2

Data set [27] can be described thus: Percentage of clearance of psoriatic lesions by 8-methoxypsoralen (8-MOP) for comparison at dose of 6 J/cm e2 ultraviolet-A radiation. The format is ADME, organism-based. The settings on record: in vivo. The method, boiled down:
as §2

The species entered for data set [28] is Homo sapiens. Put plainly: Pigmentation capacity at dose of 6 J/cm e2 ultraviolet-A radiation in patient; + = moderate. The format is functional, organism-based. In a few lines: as §2
Data set [29] is filed under the species Homo sapiens. Put plainly: Erythema induction by 8-methoxypsoralen (8-MOP) for comparison at dose of 8 J/cm e2 ultraviolet-A radiation in patient, +=moderate. The format is functional, organism-based. The method, boiled down: as §2
The species named for data set [30] is Homo sapiens. Put plainly: Number of treatments at dose of 10 J/cm e2 ultraviolet-A radiation. The format is functional. The method, boiled down:
as §2

Data set [31] is described as follows: Percentage of clearance of psoriatic lesions by the compound at dose of 4 J/cm e2 ultraviolet-A radiation. The format is ADME, organism-based. The settings on record: in vivo. The method, boiled down: as §2
The species named for data set [32] is Homo sapiens. Put plainly: Pigmentation capacity of 8-methoxypsoralen (8-MOP) for comparison at dose of 4 J/cm e2 ultraviolet-A radiation in patient; - = absent. The format is functional, organism-based. In a few lines:
as §2

The species entered for data set [33] is Homo sapiens. Put plainly: Pigmentation capacity of 8-methoxypsoralen (8-MOP) for comparison at dose of 8 J/cm e2 ultraviolet-A radiation in patient; +=moderate. The format is functional, organism-based. The method, boiled down: as §2
Data set [34] is described as follows: Percentage of clearance of psoriatic lesions by the compound at dose of 6 J/cm e2 ultraviolet-A radiation. The settings on record: in vivo. The format is ADME, organism-based. In a few lines:
as §2

In the data set with Nucleic Acid [1], `Cc1cc2ccc(=O)oc2c2c(C)coc12` registered a K of 6300. Also, the Lesion_Clearance in [2] is on record as 90%; in [5], 100%; in data set [7], 85%; in data set [10], 70%. The Erythema induction result in the data set filed under Homo sapiens [3] and in the data set listed under Homo sapiens [14] was “inactive” each time. Besides, the Activity in the data set with Nucleic Acid [4] is 0.061; in the data set listed under Homo sapiens [6], 15; in the data set with Nucleic Acid [8], 16.4; in the data set listed under Homo sapiens [12] it was 15. In the data set listed under Mus musculus, the ID50 was 2.2e+18 quanta. Besides, the Pigmentation capacity entry in the data set filed under Homo sapiens [9] and in the data set listed under Homo sapiens [13] was “moderate” throughout. For the same compound, the Rate constant in the data set with Nucleic Acid [11] came out at 0.099 min⁻¹.

With `Cc1cc2c(o1)c(C)c(C)c1ccc(=O)oc12`, the K in the data set with Nucleic Acid [1] came out at 3730. Besides, the Activity in the data set on Nucleic Acid [4] was determined as 0.07; in the data set on Nucleic Acid [8] it was 14.3. In the data set filed under Mus musculus, this compound gave an ID50 of 3e+19 quanta. This compound also registered a Rate constant with Nucleic Acid [11] of 0.023 min⁻¹.

In the data set filed under Bos taurus [15], `Cc1cc2ccc(=O)oc2c2ccoc12` registered a K of 925. The Activity in the data set filed under Bos taurus [16] stood at 0.048; in the data set with Nucleic Acid [8] it was 20.8. The ID50 in the data set listed under Mus musculus stood at 2.63e+19 quanta. Further, the Rate constant with Nucleic Acid [11] turned out to be 0.036 min⁻¹.

In turn, `Cc1c(C)c2occc2c2oc(=O)ccc12` displayed an ID50 in the data set filed under Mus musculus of 3e+19 quanta.

`Cc1cc(=O)oc2c1cc(C)c1occc12` had a K with Nucleic Acid [1] of 2990. Besides, the Activity worked out at 0.063 in the data set on Nucleic Acid [4] and 15.9 with Nucleic Acid [8]. The ID50 in the data set listed under Mus musculus is 4e+18 quanta. The compound further came in with a Rate constant with Nucleic Acid [11] of 0.0523 min⁻¹.

Turning to `Cc1cc2c(o1)c(C)cc1ccc(=O)oc12`, the K with Nucleic Acid [1] amounted to 1980. Further, the Activity in the data set with Nucleic Acid [4] was determined as 0.078; with Nucleic Acid [8], 12.8. Further, the ID50 in the data set filed under Mus musculus was found to be 1.19e+19 quanta. This compound gave a Rate constant with Nucleic Acid [11] of 0.03 min⁻¹.

In turn, `Cc1cc2c(o1)c(C)cc1c(C)cc(=O)oc12` showed a K in the data set on Nucleic Acid [1] of 3310. Also, the Activity with Nucleic Acid [4] was found to be 0.045; with Nucleic Acid [8], 22.2. This compound gave an ID50 in the data set listed under Mus musculus of 3.87e+18 quanta. Moreover, the Rate constant in the data set with Nucleic Acid [11] is 0.0702 min⁻¹.

With `Cc1cc(=O)oc2c1cc(C)c1occ(C)c12`, the Activity in the data set listed under Homo sapiens [17] came out at 9; in the data set filed under Homo sapiens [20], 9; in the data set with Nucleic Acid [4], 0.091; in the data set filed under Homo sapiens [6], 11; in the data set listed under Homo sapiens [24], 11; with Nucleic Acid [8], 11. The compound further registered an Activity in the data set filed under Homo sapiens [30] of 15. The Erythema induction entry in the data set listed under Homo sapiens [18], in the data set filed under Homo sapiens [21], in the data set listed under Homo sapiens [26] and in the data set filed under Homo sapiens [14] was “inactive” throughout. The same compound yielded a K in the data set with Nucleic Acid [1] of 10100. The Lesion_Clearance was 90% in data set [19]; 100% in data set [5]; 75% in data set [7]; 90% in data set [23]; 80% and 85% in data set [27]; 95% in data set [31]. In addition, the Lesion_Clearance in data set [34] is listed as 100%. The Pigmentation capacity result in the data set listed under Homo sapiens [22], in the data set listed under Homo sapiens [25], in the data set filed under Homo sapiens [28] and in the data set filed under Homo sapiens [33] was “moderate” throughout. Also, in the data set filed under Homo sapiens [29], the Erythema induction result is “moderate”. In addition, the ID50 in the data set filed under Mus musculus was determined as 6e+16 quanta. The Pigmentation capacity result in the data set filed under Homo sapiens [32] was “inactive”. This compound registered a Rate constant in the data set on Nucleic Acid [11] of 0.133 min⁻¹.

`COc1c2occc2cc2ccc(=O)oc12` [METHOXSALEN] gave a K with Nucleic Acid [1] of 736. Further, the figures for the Activity with Nucleic Acid [4] and with Nucleic Acid [8] were 0.128 and 7.81, respectively. This compound also displayed an ID50 in the data set listed under Mus musculus of 1.38e+19 quanta. Besides, the Rate constant in the data set with Nucleic Acid [11] was 0.031 min⁻¹.

`O=c1ccc2ccc3occc3c2o1` [ANGELICIN] gave a K in the data set on Nucleic Acid [1] of 560. Moreover, the Activity with Nucleic Acid [4] was found to be 0.063; with Nucleic Acid [8] it was 15.9. The compound further displayed an ID50 in the data set listed under Mus musculus of 2.5e+19 quanta. Moreover, the Rate constant in the data set on Nucleic Acid [11] came out at 0.011 min⁻¹.
